The record followed here is ChEMBL document CHEMBL3407478, “Development of a series of aryl pyrimidine kynurenine monooxygenase inhibitors as potential therapeutic agents for the treatment of Huntington's disease” (J Med Chem, 2015).

In data set [1] the test system is Liver. In words: Dose normalized Cmax in Sprague-Dawley rat liver at 10 mg equivalents/kg, po after 0.25 to 12 hrs. The data set is classed as ADME, organism-based. Conditions: in vivo. Put shortly:
(§1)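 Male Sprague-Dawley rats given a single oral dose of 10 mg equiv/kg as a 2 mg equiv/mL solution in 10% hydroxypropyl-β-cyclodextrin. Plasma, liver, kidney, cortex, striatum and CSF levels were measured from 0.25 to 12 h. Brain tissue was taken from nonperfused brains. CSF AUCN covers 0–8 h because the elimination phase was undefined.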

The target in data set [2] is Kynurenine 3-monooxygenase (Rattus norvegicus, UniProt O88867). In words: Inhibition of KMO in rat microglia cells. The data set is classed as cell-based. Put shortly:
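Freshly isolated neonatal rat microglial cultures, induced to express KMO by a pro-inflammatory protocol. Exogenous KYN added; conversion to 3-HK monitored by mass spectrometry.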

Data set [3] can be described thus: Permeability from basolateral to apical side in human Caco2 cells. It counts as ADME, cell-based. Conditions: Caco-2, read-out: permeability.
In the next data set the test system is Plasma. The experiment in a line: Dose normalized AUC (0 to infinity) in BCRP knock out FVB/N mouse plasma at 5 mg equivalents/kg, iv by LC-MS/MS analysis. It counts as ADME, organism-based. The note with it: in vivo. Put shortly: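 Male mice given a single 5 mg equiv/kg iv bolus: FVB wild type, Bcrp(−/−), Mdr1a/b(−/−) and Mdr1a/b(−/−)/Bcrp(−/−). Brain and plasma concentration–time profiles were used to derive dose-normalized AUC (0–infinity).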

The target in data set [4] is Kynurenine 3-monooxygenase (Homo sapiens, UniProt O15229). In words: Inhibition of human KMO transfected in CHO cells assessed as conversion of kynurenine to 3-hydroxykynurenine by LC-MS/MS analysis. It counts as cell-based.
Chain of Kynurenine 3-monooxygenase (Homo sapiens, UniProt O15229) (O15229 whole entry): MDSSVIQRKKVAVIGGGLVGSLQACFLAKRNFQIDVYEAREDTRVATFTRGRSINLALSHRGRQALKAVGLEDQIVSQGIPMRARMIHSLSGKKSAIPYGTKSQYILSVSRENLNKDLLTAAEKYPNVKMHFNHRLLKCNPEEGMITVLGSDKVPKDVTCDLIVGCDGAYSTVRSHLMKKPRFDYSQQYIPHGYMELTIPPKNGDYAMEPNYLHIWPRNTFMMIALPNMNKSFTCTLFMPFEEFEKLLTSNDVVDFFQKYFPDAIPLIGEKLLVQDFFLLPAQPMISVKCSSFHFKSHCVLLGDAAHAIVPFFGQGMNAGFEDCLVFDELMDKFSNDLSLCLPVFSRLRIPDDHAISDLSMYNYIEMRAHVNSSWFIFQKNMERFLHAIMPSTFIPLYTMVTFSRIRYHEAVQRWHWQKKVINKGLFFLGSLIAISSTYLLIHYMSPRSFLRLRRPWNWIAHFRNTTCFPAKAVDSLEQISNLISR
Data set [5] has as its system Liver. The experiment in a line: Dose normalized AUC (0 to infinity) in Sprague-Dawley rat liver at 10 mg equivalents/kg, po after 0.25 to 12 hrs. The data set is classed as ADME, organism-based. The note with it: in vivo. A digest of the protocol: as §1

Chain of Kynurenine 3-monooxygenase (Rattus norvegicus, UniProt O88867) (O88867 whole entry): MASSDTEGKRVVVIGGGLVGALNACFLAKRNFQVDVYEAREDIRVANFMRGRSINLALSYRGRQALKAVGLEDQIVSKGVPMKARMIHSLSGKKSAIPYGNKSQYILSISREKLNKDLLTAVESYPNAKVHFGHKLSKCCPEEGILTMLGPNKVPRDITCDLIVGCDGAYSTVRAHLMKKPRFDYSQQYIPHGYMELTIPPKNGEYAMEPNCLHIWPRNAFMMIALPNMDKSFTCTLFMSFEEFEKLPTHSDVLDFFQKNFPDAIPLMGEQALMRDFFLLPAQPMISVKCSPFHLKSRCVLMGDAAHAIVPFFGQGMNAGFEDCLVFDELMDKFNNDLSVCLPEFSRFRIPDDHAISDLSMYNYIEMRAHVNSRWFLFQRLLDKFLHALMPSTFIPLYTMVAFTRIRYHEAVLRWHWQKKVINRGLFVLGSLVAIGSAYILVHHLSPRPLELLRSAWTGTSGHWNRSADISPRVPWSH

For the molecule `O=C(O)c1cc(-c2ccc(OC3CC3)c(Cl)c2)ncn1`, in the data set on Liver [1], the Cmax/dose stood at 9.3 µM·kg/mg. Also, the results for the IC50 in data set [2] and in data set [4] were 0.072 µM and 0.008 µM, respectively. Further, the Papp B→A in data set [3] worked out at 30.4 ×10⁻⁶ cm/s. Also, the AUC/dose in the data set with Plasma was 3.6 µM·kg·h/mg; with Liver [5], 20 µM·kg·h/mg.
